Assay results pooled from the literature.
Protocols differ between the studies behind these lines. In brackets after ≈: the same amount, converted by molar mass.

The kinetic solubility of `O=C(O)c1cn(-c2ccc(-c3ccc(C(=O)N4CCNCC4)cc3)cc2)cc(O)c1=O` is reported as 290 µM (≈ 122 µg/mL) (aqueous buffer; pH 7.4).
`N#C/C(=C\c1c[nH]nc1-c1cccc(Br)c1)C(=O)O` has a kinetic solubility of 0.1 µM (≈ 0.0318 µg/mL) (PBS; 24 h; pH 7.4).
`CCn1cc(C2CC2)c2c(Cc3ccc(C(F)(F)F)nc3)n(C)nc2c1=O` gave a kinetic solubility of 130 to 260 µM (≈ 48.9 to 97.9 µg/mL) (nephelometry; aqueous buffer; 30 min; pH 6.5).
With `CCNCc1cnn(-c2ccc(-n3ccc(Cl)c(Cl)c3=O)cc2)c1C(F)(F)F` the kinetic solubility was 144 µM (≈ 62.1 µg/mL) (PBS; 24 h; pH 7.4).
For `Cn1nc2c(=O)n(C3CC3)ccc2c1[C@](C)(O)c1cnc(C(F)(F)F)c(Cl)c1`, the kinetic solubility was 80 to 160 µM (≈ 33 to 66 µg/mL) (nephelometry; aqueous buffer; 30 min; pH 6.5).
With `CCNC(=O)c1cnn(-c2ccc(-n3ccc(Cl)c(Cl)c3=O)cc2)c1C(F)(F)F` the kinetic solubility was 0.2 µM (≈ 0.089 µg/mL) (PBS; 24 h; pH 7.4).
`CC[C@@](N)(c1cnc(C(F)(F)F)c(Cl)c1)c1c2ncn(C3CC3)c(=O)c2nn1C` gave a kinetic solubility of 80 to 160 µM (≈ 34.1 to 68.3 µg/mL) (nephelometry; aqueous buffer; 30 min; pH 6.5).
The solubility of `Cn1cncc1[C@@](N)(c1ccc(Cl)cc1)c1ccc2c(c1)c(-c1cccc(Cl)c1)cc(=O)n2C` is reported as 448 µg/mL (≈ 915 µM) (FeSSIF; pH 5; 37 °C).
For `Cc1cc(C#N)cc(C)c1Oc1nc(Nc2ccc(C#N)cc2)nc(N)c1Br`, the thermodynamic solubility was 0.52 µg/mL (FaSSIF; 24 h; pH 6.5).
For `CC1(F)CN(C(=O)Cn2c(=O)c(C(=O)NCc3ccc(Cl)cc3)cc3nccnc32)C1`, the thermodynamic solubility was 52.6 µM (aqueous buffer; 24 h; pH 7.4; 37 °C).
`CCn1cc(C2CC2)c2c(Cc3cnc(C(F)(F)F)c(Cl)c3)n(C)nc2c1=O` gave a kinetic solubility of 50 to 100 µM (≈ 20.5 to 41.1 µg/mL) (nephelometry; aqueous buffer; 30 min; pH 6.5).
`CC1(F)CN(C(=O)Cn2c(=O)c(C(=O)NCc3ccc(Cl)cc3)cc3nc(N4CCN(CC(=O)O)C4=O)cnc32)C1` has a thermodynamic solubility of 5660 µM (aqueous buffer; 24 h; pH 7.4; 37 °C).
`CCn1cc(C2CC2)c2c(Cc3ccc(C(F)(F)F)c(F)c3)n(C)nc2c1=O` gave a kinetic solubility of 16 to 32 µM (≈ 6.29 to 12.6 µg/mL) (nephelometry; aqueous buffer; 30 min; pH 6.5).
`CN(C)C(=O)CN1CCN(c2cnc3c(cc(C(=O)NCc4ccc(Cl)cc4)c(=O)n3CC(=O)N3CC(C)(F)C3)n2)C1=O` gave a thermodynamic solubility of under 1.56 µM (aqueous buffer; 24 h; pH 7.4; 37 °C).
For `C[C@H]1COC2=C1C(=O)C(=O)c1c2ccc2c1CCCC2(C)C`, the thermodynamic solubility was 18.3 µg/mL (PBS; 24 h; pH 7.4; 25 °C).
